# Measured values from ChEMBL document CHEMBL3232844, “Synthesis and structure activity relationships of schweinfurthin indoles” (2014).
# Legend:
# Assay type in all cases: functional
# [1] = Cytotoxicity against human UACC257 cells
# Summary of the method: (§1)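 Cell line run as part of the 60-cell-line screening panel; growth inhibition was reported as a GI50 for each line.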
# COLO 205 = assay: Cytotoxicity against human COLO205 cells
# Summary of the method: (§2)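 Tested in a 60-cell-line human tumor panel screen; the read-out is growth inhibition, reported as GI50 for each cell line.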
# CAKI-1 = assay: Cytotoxicity against human Caki1 cells; summary of the method: as §2
# SK-OV-3 = assay: Cytotoxicity against human SKOV3 cells; summary of the method: as §2
# [2] = Cytotoxicity against human HCT15 cells; summary of the method: as §2
# M14 = assay: Cytotoxicity against human M14 cells; summary of the method: as §2
# CCRF-CEM = assay: Cytotoxicity against human CCRF-CEM cells
# [3] = Cytotoxicity against human NCI-ADR-RES cells; summary of the method: as §2
# DU-145 = assay: Cytotoxicity against human DU145 cells; summary of the method: as §2
# IGROV-1 = assay: Cytotoxicity against human IGROV1 cells; summary of the method: as §2
# HCC 2998 = assay: Cytotoxicity against human HCC2998 cells; summary of the method: as §2
# [4] = Cytotoxicity against human OVCAR8 cells; summary of the method: as §2
# LOX IMVI = assay: Cytotoxicity against human LOXIMVI cells; summary of the method: as §2
# TK-10 = assay: Cytotoxicity against human TK10 cells; summary of the method: as §1
# HOP-62 = assay: Cytotoxicity against human HOP62 cells; summary of the method: as §2
# [5] = Cytotoxicity against human UACC62 cells; summary of the method: as §1
# [6] = Cytotoxicity against human OVCAR3 cells; summary of the method: as §2
# NCI-H226 = assay: Cytotoxicity against human NCI-H226 cells; summary of the method: as §2
# T47D = assay: Cytotoxicity against human T47D cells; summary of the method: as §1
# MOLT-4 = assay: Cytotoxicity against human MOLT4 cells; summary of the method: as §2
# MCF7 = assay: Cytotoxicity against human MCF7 cells; summary of the method: as §2
# NCI-H23 = assay: Cytotoxicity against human NCI-H23 cells; summary of the method: as §2
# SF-539 = assay: Cytotoxicity against human SF539 cells; summary of the method: as §2
# RXF 393 = assay: Cytotoxicity against human RXF393 cells; summary of the method: as §2
# BT-549 = assay: Cytotoxicity against human BT549 cells; summary of the method: as §2
# [7] = Cytotoxicity against human OVCAR4 cells; summary of the method: as §2
# MDA-MB-231 = assay: Cytotoxicity against human MDA-MB-231 cells; summary of the method: as §2
# HT-29 = assay: Cytotoxicity against human HT-29 cells; summary of the method: as §2
# HCT-116 = assay: Cytotoxicity against human HCT116 cells; summary of the method: as §2
# PC-3 = assay: Cytotoxicity against human PC3 cells; summary of the method: as §2
# SK-MEL-5 = assay: Cytotoxicity against human SK-MEL-5 cells; summary of the method: as §2
# HL-60(TB) = assay: Cytotoxicity against human HL-60(TB) cells
# Summary of the method: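 Tested within the NCI 60-cell-line screen, with GI50 as the read-out. Values are the average of two independent experiments. The lowest concentration tested was 10 nM.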
# SF-295 = assay: Cytotoxicity against human SF295 cells; summary of the method: as §2
# SR = assay: Cytotoxicity against human SR cells; summary of the method: as §1
# K562 = assay: Cytotoxicity against human K562 cells; summary of the method: as §2
# SK-MEL-2 = assay: Cytotoxicity against human SK-MEL-2 cells; summary of the method: as §2
# MDA-MB-435 = assay: Cytotoxicity against human MDA-MB-435 cells; summary of the method: as §2
# SF-268 = assay: Cytotoxicity against human SF268 cells; summary of the method: as §2
# 786-0 = assay: Cytotoxicity against human 786-0 cells; summary of the method: as §2
# SNB-75 = assay: Cytotoxicity against human SNB75 cells; summary of the method: as §1
# NCI-H460 = assay: Cytotoxicity against human NCI-H460 cells; summary of the method: as §2
# MDA-MB-468 = assay: Cytotoxicity against human MDA-MB-468 cells; summary of the method: as §2
# KM12 = assay: Cytotoxicity against human KM12 cells; summary of the method: as §2
# [8] = read-out: pLC50 (the source's name) (converted)
structure (smiles),measurement,setting,value
COc1cc(/C=C/c2cc(O)c3c(C/C=C(\C)CCC=C(C)C)c[nH]c3c2)cc2c1O[C@]1(C)CC[C@@H](O)C(C)(C)[C@H]1C2,GI50,[1]; UACC-257,9.12 µM
same,CC50,"[1]; UACC-257, read-out: pLC50 (the source's name) (converted)",> 100 µM
same,TGI,"[1]; UACC-257, read-out: pTGI (converted)",49 µM
same,GI50,COLO 205,0.331 µM
same,CC50,COLO 205; [8],6.31 µM
same,TGI,COLO 205; read-out: pTGI (converted),1.02 µM
same,GI50,CAKI-1,0.447 µM
same,LC50,CAKI-1,7.76 µM
same,TGI,CAKI-1; read-out: pTGI (converted),1.82 µM
same,GI50,SK-OV-3,5.13 µM
same,LC50,SK-OV-3,> 100 µM
same,TGI,SK-OV-3; read-out: pTGI (converted),> 100 µM
same,GI50,[2]; HCT-15,0.741 µM
same,CC50,"[2]; HCT-15, read-out: pLC50 (the source's name) (converted)",53.7 µM
same,TGI,"[2]; HCT-15, read-out: pTGI (converted)",6.76 µM
same,GI50,M14,2 µM
same,CC50,M14; [8],> 100 µM
same,TGI,M14; read-out: pTGI (converted),11.2 µM
same,GI50,CCRF-CEM,0.724 µM
same,CC50,CCRF-CEM; [8],> 100 µM
same,TGI,CCRF-CEM; read-out: pTGI (converted),> 100 µM
same,GI50,[3],46.8 µM
same,CC50,[3]; [8],> 100 µM
same,TGI,[3]; read-out: pTGI (converted),> 100 µM
same,GI50,DU-145,5.37 µM
same,LC50 (50% lethal concentration),DU-145,> 100 µM
same,TGI,DU-145; read-out: pTGI (converted),> 100 µM
same,GI50,IGROV-1,1.62 µM
same,CC50,IGROV-1; [8],> 100 µM
same,TGI,IGROV-1; read-out: pTGI (converted),> 100 µM
same,GI50,HCC 2998,4.9 µM
same,CC50,HCC 2998; [8],> 100 µM
same,TGI,HCC 2998; read-out: pTGI (converted),36.3 µM
same,GI50,[4]; OVCAR-8,72.4 µM
same,CC50,"[4]; OVCAR-8, read-out: pLC50 (the source's name) (converted)",> 100 µM
same,TGI,"[4]; OVCAR-8, read-out: pTGI (converted)",> 100 µM
same,GI50,LOX IMVI,1.26 µM
same,CC50,LOX IMVI; [8],29.5 µM
same,TGI,LOX IMVI; read-out: pTGI (converted),4.79 µM
same,GI50,TK-10,16.6 µM
same,LC50,TK-10,> 100 µM
same,TGI,TK-10; read-out: pTGI (converted),> 100 µM
same,GI50,HOP-62,0.794 µM
same,CC50,HOP-62; [8],8.71 µM
same,TGI,HOP-62; read-out: pTGI (converted),2.75 µM
same,GI50,[5]; UACC-62,1.26 µM
same,CC50,"[5]; UACC-62, read-out: pLC50 (the source's name) (converted)",> 100 µM
same,TGI,"[5]; UACC-62, read-out: pTGI (converted)",4.68 µM
same,GI50,[6]; OVCAR-3,33.9 µM
same,CC50,"[6]; OVCAR-3, read-out: pLC50 (the source's name) (converted)",> 100 µM
same,TGI,"[6]; OVCAR-3, read-out: pTGI (converted)",> 100 µM
same,GI50,NCI-H226,24 µM
same,CC50,NCI-H226; [8],> 100 µM
same,TGI,NCI-H226; read-out: pTGI (converted),> 100 µM
same,GI50,T47D,6.92 µM
same,CC50,T47D; [8],> 100 µM
same,TGI,T47D; read-out: pTGI (converted),> 100 µM
same,GI50,MOLT-4,0.282 µM
same,CC50,MOLT-4; [8],> 100 µM
same,TGI,MOLT-4; read-out: pTGI (converted),2.51 µM
same,GI50,MCF7,0.617 µM
same,LC50,MCF7,8.51 µM
same,TGI,MCF7; read-out: pTGI (converted),2.45 µM
same,GI50,NCI-H23,2.45 µM
same,CC50,NCI-H23; [8],> 100 µM
same,TGI,NCI-H23; read-out: pTGI (converted),24.5 µM
same,GI50,SF-539,0.229 µM
same,CC50,SF-539; [8],6.03 µM
same,TGI,SF-539; read-out: pTGI (converted),1.45 µM
same,GI50,RXF 393,0.0661 µM
same,LC50,RXF 393,3.63 µM
same,TGI,RXF 393; read-out: pTGI (converted),0.309 µM
same,GI50,BT-549,0.525 µM
same,CC50,BT-549; [8],> 100 µM
same,TGI,BT-549; read-out: pTGI (converted),> 100 µM
same,GI50,[7]; OVCAR-4,6.46 µM
same,CC50,"[7]; OVCAR-4, read-out: pLC50 (the source's name) (converted)",> 100 µM
same,TGI,"[7]; OVCAR-4, read-out: pTGI (converted)",> 100 µM
same,GI50,MDA-MB-231,1.1 µM
same,LC50,MDA-MB-231,85.1 µM
same,TGI,MDA-MB-231; read-out: pTGI (converted),6.31 µM
same,GI50,HT-29,0.219 µM
same,CC50,HT-29; [8],20.4 µM
same,TGI,HT-29; read-out: pTGI (converted),1.66 µM
same,GI50,HCT-116,1.38 µM
same,CC50,HCT-116; [8],> 100 µM
same,TGI,HCT-116; read-out: pTGI (converted),22.9 µM
same,GI50,PC-3,0.457 µM
same,LC50,PC-3,> 100 µM
same,TGI,PC-3; read-out: pTGI (converted),24.5 µM
same,GI50,SK-MEL-5,1.07 µM
same,CC50,SK-MEL-5; [8],5.37 µM
same,TGI,SK-MEL-5; read-out: pTGI (converted),2.4 µM
same,GI50,HL-60(TB),0.398 µM
same,CC50,HL-60(TB); [8],> 100 µM
same,TGI,HL-60(TB); read-out: pTGI (converted),12.3 µM
same,GI50,SF-295; read-out: GI50,0.11 µM
same,GI50,SF-295; read-out: pGI50 (converted),0.112 µM
same,CC50,SF-295; [8],2.88 µM
same,TGI,SF-295; read-out: pTGI (converted),0.417 µM
same,GI50,SR,0.55 µM
same,CC50,SR; [8],> 100 µM
same,TGI,SR; read-out: pTGI (converted),29.5 µM
same,GI50,K562,0.417 µM
same,CC50,K562; [8],> 100 µM
same,TGI,K562; read-out: pTGI (converted),8.71 µM
same,GI50,SK-MEL-2,0.871 µM
same,CC50,SK-MEL-2; [8],> 100 µM
same,TGI,SK-MEL-2; read-out: pTGI (converted),18.2 µM
same,GI50,MDA-MB-435,4.07 µM
same,CC50,MDA-MB-435; [8],> 100 µM
same,TGI,MDA-MB-435; read-out: pTGI (converted),> 100 µM
same,GI50,SF-268,2.75 µM
same,CC50,SF-268; [8],> 100 µM
same,TGI,SF-268; read-out: pTGI (converted),> 100 µM
same,GI50,786-0,0.0468 µM
same,LC50 (concentration killing 50% of cells),786-0,5.62 µM
same,TGI,786-0; read-out: pTGI (converted),1.12 µM
same,GI50,SNB-75,0.245 µM
same,CC50,SNB-75; [8],> 100 µM
same,TGI,SNB-75; read-out: pTGI (converted),3.63 µM
same,GI50,NCI-H460,1.2 µM
same,CC50,NCI-H460; [8],57.5 µM
same,TGI,NCI-H460; read-out: pTGI (converted),6.61 µM
same,GI50,MDA-MB-468,2 µM
same,LC50,MDA-MB-468,> 100 µM
same,TGI,MDA-MB-468; read-out: pTGI (converted),44.7 µM
same,GI50,KM12,0.525 µM
same,CC50,KM12; [8],5.37 µM
same,TGI,KM12; read-out: pTGI (converted),1.78 µM
